From PubChem
UPR XBP1 act = activators of adaptive arm of unfolded protein response (XBP1); activation, % at 20 µM; AID 463104; hit rate 0.33% among 330,000; CHO-XBP1 luciferase reporter, IRE1-XBP1 UPR activation, luminescence; percent of tunicamycin response, DMSO as zero;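 active means versus positive control, 20 µM dose yields 30% or more activation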
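Material: CHO cell line with stable XBP1 luciferase reporter; schedule: 16-18 h cell attachment at 37 °C, then 6 h compound exposure; signal: glow luminescence from Steady-Glo reagent; medium: serum-containing F12 medium, 10% FBS; benchmarks: tunicamycin 10 µg/mL and vehicle-only wells; read-out: percent activation relative to tunicamycin reference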
VLA-4 inh = inhibition in a human VLA-4 binding assay; P13612; VLA-4 expressing cells, ligand binding flow cytometry; inhibition, % (about 7 µM as worked out from the volumes in the protocol); hit rate 0.2% among 330,000; AID 2557; in the data active means inhibition above about 50%
UPR CHOP act = apoptotic UPR (CHOP) activation; CHO-CHOP luciferase reporter, luminescence; percent of tunicamycin response over DMSO baseline; activation, % at 10 µM; hit rate 0.34% among 330,000; AID 449763;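 active means at 10 µM dose, activation of 40% or more, normalized to positive control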
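Evaluation: % reporter activation, DMSO baseline versus tunicamycin full activation; System: CHO-CHOP luciferase reporter cell line; Input: 500 cells/well; Incubation: 6 h compound treatment, 37 °C; Measured by: Steady-Glo luciferase luminescence; Dosing: one dose, 10 µM in 0.5% DMSO; Buffer or medium: F12 medium, 10% FBS; Benchmarks: positive tunicamycin 10 µg/mL, negative DMSO alone.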
CHOP inh = blocks CHOP induction under ER stress; CHO-K1 CHOP-promoter luciferase, tunicamycin-induced, 15-18 h; inhibition, % at 10 µM; hit rate 3.8% among 220,000;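 active means compounds that reduced the stress-induced luciferase reporter signal by more than about 70% of percent inhibition, limit read from the data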
B2AR ag = human beta-2 adrenergic receptor agonism by FAP | Am2.2-beta2AR cells, FAP receptor internalization, flow cytometry | P07550 | response, % (no concentration beside the values) | hit rate 0.43% among 340,000 | AID 504454;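 active means response above a set limit, near 3 SD of response in nonfluorescent compounds, cut at about 42% in these data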
Target sequence (P07550 whole entry, looked up): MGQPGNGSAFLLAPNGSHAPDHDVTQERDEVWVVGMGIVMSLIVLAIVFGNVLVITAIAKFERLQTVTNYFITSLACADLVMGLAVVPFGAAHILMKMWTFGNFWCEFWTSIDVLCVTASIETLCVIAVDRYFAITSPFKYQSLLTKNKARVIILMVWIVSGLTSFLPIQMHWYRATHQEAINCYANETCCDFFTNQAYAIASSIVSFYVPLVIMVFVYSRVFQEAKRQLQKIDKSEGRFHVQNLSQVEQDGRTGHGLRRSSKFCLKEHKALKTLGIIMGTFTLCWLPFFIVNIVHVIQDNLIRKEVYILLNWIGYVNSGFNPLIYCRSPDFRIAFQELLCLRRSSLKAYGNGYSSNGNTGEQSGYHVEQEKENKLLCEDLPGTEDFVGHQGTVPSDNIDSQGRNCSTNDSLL
VLA-4 mod pick = human VLA-4 allosteric modulation in cherry picked compounds; shares compounds with VLA-4 inh; U937 cells, HUTS-21 LIBS mAb binding, flow cytometry; LDV ligand present at threefold Kd; inhibition, % at 6.7 µM; hit rate 2% among 1,300; AID 2813; in the data active means inhibition above about 40%
Each line names hits and unclear results; the compound was inactive in the other large screens (follow-up assays come after a bar, where shown). The sample as a whole holds a higher share of hits than the screen did.

CCOc1cnn(-c2ccccc2)c(=O)c1Cl	none (no result: CHOP inh) | VLA-4 mod pick inactive
CCOC(=O)CC(=O)CSc1nc2sc(C)cc2c(=O)n1Cc1ccco1	none
COc1cc(OC)cc(C(=O)NNC(=S)NCc2ccco2)c1	VLA-4 inh 52.6 | VLA-4 mod pick inactive
O=C(CC(c1ccccc1)C1CCCCC1=O)c1ccccc1 (stereo unspecified)	none (no result: UPR XBP1 act, VLA-4 inh, UPR CHOP act, CHOP inh)
O=C(CN1C(=O)c2ccccc2S1(=O)=O)NC1CC2CCC1C2 (stereo unspecified)	VLA-4 inh 51 | VLA-4 mod pick inactive
Cc1onc(-c2c(F)cccc2Cl)c1C(=O)N1CCN(c2ncc(Br)cn2)CC1	none
O=C(CSc1ccc(-c2ccc(F)cc2)nn1)NC1CCCCC1	none (no result: CHOP inh)
CC(C(=O)NCC1CCCCC1)N1CCN(S(=O)(=O)/C=C/c2ccccc2)CC1 (stereo unspecified)	none | VLA-4 mod pick inactive
NS(=O)(=O)c1ccc(NC(=S)N2CCC(Cc3ccccc3)CC2)cc1	none (no result: CHOP inh)
CCn1c(=O)n(CC)c2cc(N3CCCC3)c(NC(=O)c3cc(Br)ccc3OC)cc21	none (no result: CHOP inh, B2AR ag)
COc1ccc(S(=O)(=O)Nc2cccc(S(=O)(=O)N(C)C)c2)cc1[N+](=O)[O-]	none (no result: UPR XBP1 act, VLA-4 inh, UPR CHOP act, CHOP inh)
Cc1nc2[nH]c(=O)c3c(n2n1)NC1=C(C(=O)CC(C)(C)C1)C3c1ccc(F)cc1 (stereo unspecified)	none
Cc1ccc(NC(=O)c2ccc([N+](=O)[O-])o2)c(C)c1	none
COc1cccc(N2CCN(C(=O)c3cccc(NC4=NC5CS(=O)(=O)CC5S4)c3)CC2)c1 (stereo unspecified)	none (no result: CHOP inh) | VLA-4 mod pick inactive
C=CCNC(=S)NNC(=O)CC12CC3CC(CC(C3)C1)C2	none
O=C(COC(=O)c1ccc(O)cc1)NCCC1=CCCCC1	VLA-4 inh 60.7 | VLA-4 mod pick inactive
O=C(Nc1ccccc1)c1cc(S(=O)(=O)N2CCCCC2)ccc1N1CCOCC1	none (no result: CHOP inh) | VLA-4 mod pick inactive
CCN(CC)S(=O)(=O)c1cc(NC(=O)C2CC(=O)N(Cc3ccccc3)C2)ccc1Cl (stereo unspecified)	none (no result: CHOP inh)
CCOc1ccccc1C1CC(=O)Nc2cc(OC)c(OC)c(OC)c21 (stereo unspecified)	none | VLA-4 mod pick inactive
O=C(NCc1cccnc1)c1cccc(OC2CCN(Cc3ccc(CO)o3)CC2)c1	none (no result: CHOP inh)
CCOC(=O)c1cnc2cc(F)c(F)cc2c1N1CCN(C)CC1	none (no result: CHOP inh)
COc1ccc(C(C)=O)cc1COC(=O)CNC(=O)c1cc(C)cc(C)c1	VLA-4 inh 53 | VLA-4 mod pick inactive
COC(=O)c1ccc(C)c(NC(=O)c2ccc(Cl)c([N+](=O)[O-])c2)c1	VLA-4 inh 53.8 | VLA-4 mod pick inactive
CC(C)CCN(CC(=O)NCc1ccc(F)cc1)S(=O)(=O)c1ccccc1F	none (no result: CHOP inh) | VLA-4 mod pick inactive
O=c1[nH]cnc2c1nc(SCc1ccccc1)n2C1OC(CO)C(O)C1O (stereo unspecified)	VLA-4 inh 51 | VLA-4 mod pick inactive
COc1ccc(S(=O)(=O)N(C)CC(=O)NCc2ccccc2)cc1OC	none (no result: CHOP inh) | VLA-4 mod pick inactive
COc1ccc(C(C#N)c2ccc(=O)[nH]n2)cc1 (stereo unspecified)	VLA-4 inh 55 | VLA-4 mod pick inactive
Cc1ccc(C(=O)c2cc([N+](=O)[O-])ccc2N2CC(C)OC(C)C2)cc1 (stereo unspecified)	none | VLA-4 mod pick inactive
CCOc1cc2[nH]c(=O)n(CCC(=O)N3CCN(c4ccccc4OC)CC3)c(=O)c2cc1OCC	none
COc1cc(NS(=O)(=O)c2cc(NC(C)=O)ccc2OC)c(OC)cc1NC(=O)c1ccccc1	none (no result: UPR XBP1 act, VLA-4 inh, UPR CHOP act, CHOP inh)
NC(=O)c1ccccc1NC(=O)c1cc(S(=O)(=O)N2CCCCC2)ccc1N1CCOCC1	none (no result: CHOP inh) | VLA-4 mod pick inactive
C=CCn1c(SCC(=O)Nc2c(C)n(C)n(-c3ccccc3)c2=O)nc2ccccc2c1=O	VLA-4 inh 52 (no result: CHOP inh) | VLA-4 mod pick inactive
O=C(c1ccc(Cl)c(NC2=NC3CS(=O)(=O)CC3S2)c1)N1CCN(c2ccccc2)CC1 (stereo unspecified)	none (no result: CHOP inh) | VLA-4 mod pick inactive
COC(=O)c1cc(=O)n(-c2ccccc2)c(=Nc2ccccc2)s1	none
CCC(COC(=O)Nc1cccc(C)c1)NC(=O)OCC(C)C (stereo unspecified)	VLA-4 inh 94 | VLA-4 mod pick inactive
O=C(Nc1ccc2c(c1)OCO2)C1CC(=O)N(c2ccccc2)C1 (stereo unspecified)	none (no result: CHOP inh)
CCc1ccc(C2C3=C(CC(C)(C)CC3=O)Nc3c2c(=O)[nH]c2nc(C)nn32)cc1 (stereo unspecified)	VLA-4 inh 57 | VLA-4 mod pick inactive
O=C(c1ccccc1)c1cc([N+](=O)[O-])ccc1N1CCOCC1	none | VLA-4 mod pick inactive
O=C(OCC(=O)N1CCOCC1)c1ccc[nH]c1=O	VLA-4 inh 51.9 | VLA-4 mod pick inactive
COc1ccc(N2C(=NC(=O)c3ccccc3)SC3CS(=O)(=O)CC32)cc1 (stereo unspecified)	none (no result: CHOP inh)
COc1ccc(C2=Nn3c(nnc3-c3ccc(OC)cc3)SC2)cc1	VLA-4 inh 54 (no result: UPR XBP1 act, UPR CHOP act, CHOP inh) | VLA-4 mod pick inactive
O=S1(=O)N(Cc2ccccc2F)CCCN1Cc1c(F)cccc1Cl	none (no result: CHOP inh)
O=C(O)c1ccccc1NC(=O)C(c1ccccc1)c1ccccc1	none (no result: CHOP inh) | VLA-4 mod pick inactive
CC1=NOC(=O)/C1=C\c1ccc(-c2ccc(Br)cc2C(=O)O)o1	none
COc1ccc(OCC(=O)Nc2ccc3oc(-c4ccncc4)nc3c2)cc1	none
O=C(COC(=O)c1ccccc1)NC1CCCCCC1	none (no result: CHOP inh) | VLA-4 mod pick inactive
COc1cc(NC(=O)N2CCNC2=O)cc(C(=O)Nc2cccc(C(F)(F)F)c2)c1	CHOP inh 74.5 | VLA-4 mod pick inactive
CCCCOCCCN1CC(=O)N2[C@@H](Cc3c([nH]c4ccccc34)C2(C)C)C1=O	none (no result: CHOP inh)
Cc1ccc2c([N+](=O)[O-])c(C)ccc2n1	VLA-4 inh 51 | VLA-4 mod pick inactive
COc1ccc(-c2cc(C(=O)N3CCN(c4cccc(C)c4C)CC3)c3ccccc3n2)cc1OC	none (no result: CHOP inh) | VLA-4 mod pick inactive
Cc1ccc(C)c(N2CCN(C(=O)c3ccc(Cl)c(NC4=NC5CS(=O)(=O)CC5S4)c3)CC2)c1 (stereo unspecified)	none (no result: CHOP inh) | VLA-4 mod pick inactive
CC(C)Nc1nc(Oc2ccc(Cl)cc2Cl)cc(C(F)(F)F)n1	none
O=C(CCl)N(CCc1ccccc1)CCc1ccccc1	none (no result: CHOP inh)
COc1ccc(S(=O)(=O)N2CCCC2CNC(=O)c2cccc(OC)c2)cc1 (stereo unspecified)	none (no result: CHOP inh)
